{"source": "ChEMBL document CHEMBL1155496", "about": "“Discovery of pyrazolyl propionyl cyclohexenamide derivatives as full agonists for the high affinity niacin receptor GPR109A” (Bioorg Med Chem Lett, 2010)", "key": {"Cytochrome P450 2C8": {"target": "T1, Cytochrome P450 2C8 (Homo sapiens, UniProt P10632)", "T1 sequence (P10632 whole entry)": "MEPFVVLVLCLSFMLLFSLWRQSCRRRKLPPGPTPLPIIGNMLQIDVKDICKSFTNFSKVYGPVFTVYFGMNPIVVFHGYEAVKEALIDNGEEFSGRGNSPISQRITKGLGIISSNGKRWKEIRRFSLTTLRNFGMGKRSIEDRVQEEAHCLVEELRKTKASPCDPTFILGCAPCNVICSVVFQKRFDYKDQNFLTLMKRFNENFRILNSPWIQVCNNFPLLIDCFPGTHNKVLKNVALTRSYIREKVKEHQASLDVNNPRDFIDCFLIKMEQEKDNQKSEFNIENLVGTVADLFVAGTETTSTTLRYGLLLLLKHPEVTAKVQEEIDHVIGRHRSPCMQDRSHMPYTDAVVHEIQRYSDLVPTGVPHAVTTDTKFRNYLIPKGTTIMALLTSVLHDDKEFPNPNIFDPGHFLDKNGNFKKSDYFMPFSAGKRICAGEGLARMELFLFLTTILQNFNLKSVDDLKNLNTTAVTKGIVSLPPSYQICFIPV", "experiment": "Inhibition of CYP2C8 in human liver microsomes", "assay_type": "ADME, Microsome", "outline": "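Human liver microsomes with taxol as substrate and montelukast as positive control. IC50 determined.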"}, "Cytochrome P450 2C9": {"target": "Cytochrome P450 2C9 (Homo sapiens, UniProt P11712)", "sequence (P11712 whole entry)": "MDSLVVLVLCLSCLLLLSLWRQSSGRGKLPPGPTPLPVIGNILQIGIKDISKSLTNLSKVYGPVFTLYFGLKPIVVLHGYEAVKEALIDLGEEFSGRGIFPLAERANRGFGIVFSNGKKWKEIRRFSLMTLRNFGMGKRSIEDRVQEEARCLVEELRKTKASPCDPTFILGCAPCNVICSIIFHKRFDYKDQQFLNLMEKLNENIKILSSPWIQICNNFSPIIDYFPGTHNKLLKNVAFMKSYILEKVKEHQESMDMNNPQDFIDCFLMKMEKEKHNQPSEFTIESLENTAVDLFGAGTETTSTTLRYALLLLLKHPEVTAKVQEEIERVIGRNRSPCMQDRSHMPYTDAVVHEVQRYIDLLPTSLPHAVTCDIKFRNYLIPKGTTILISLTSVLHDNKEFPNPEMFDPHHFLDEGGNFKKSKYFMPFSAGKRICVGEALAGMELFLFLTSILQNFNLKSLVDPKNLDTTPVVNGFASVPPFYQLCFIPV", "experiment": "Inhibition of CYP2C9 in human liver microsomes", "assay_type": "ADME, Microsome"}, "[1]": {"experiment": "Cmax in mouse at 1 mg/kg, iv and 2 mg/kg, po", "assay_type": "ADME, organism-based", "conditions": "in vivo", "outline": "(§1)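 Formulated at 0.2 mg/mL in ethanol/PEG/water (10:40:50). Dosed 1 mg/kg IV and 2 mg/kg PO, n = 3 per route. Blood was protein-precipitated with acetonitrile and drug concentration measured by LC/MS/MS.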"}, "[2]": {"experiment": "Bioavailability in mouse at 1 mg/kg, iv and 2 mg/kg, po", "assay_type": "ADME, organism-based", "conditions": "in vivo", "outline": "as §1"}, "[3]": {"experiment": "Volume of distribution at steady state in mouse at 1 mg/kg, iv and 2 mg/kg, po", "assay_type": "ADME, organism-based", "conditions": "in vivo, read-out: Vdss", "outline": "as §1"}, "[4]": {"target": "Hydroxycarboxylic acid receptor 2 (Homo sapiens) (UniProt Q8TDS4)", "sequence (Q8TDS4 whole entry)": "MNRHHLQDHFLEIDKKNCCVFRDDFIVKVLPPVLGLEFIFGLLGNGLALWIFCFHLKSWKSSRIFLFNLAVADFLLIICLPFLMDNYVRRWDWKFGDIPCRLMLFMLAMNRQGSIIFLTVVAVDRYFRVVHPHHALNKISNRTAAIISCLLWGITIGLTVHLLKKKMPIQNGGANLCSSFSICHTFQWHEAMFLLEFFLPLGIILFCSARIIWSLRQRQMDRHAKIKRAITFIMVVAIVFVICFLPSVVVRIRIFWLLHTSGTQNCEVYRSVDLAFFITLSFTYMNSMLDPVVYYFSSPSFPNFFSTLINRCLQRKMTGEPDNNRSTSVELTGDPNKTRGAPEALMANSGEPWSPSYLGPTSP", "experiment": "Serum shift in 3H-niacin binding to GPR109A receptor with 4% human serum"}, "[5]": {"experiment": "Half life in mouse at 1 mg/kg, iv and 2 mg/kg, po", "assay_type": "ADME, organism-based", "conditions": "in vivo", "outline": "as §1"}, "[6]": {"experiment": "Clearance in mouse at 1 mg/kg, iv and 2 mg/kg, po", "assay_type": "ADME, organism-based", "conditions": "in vivo", "outline": "as §1"}, "Adipocyte": {"test_system": "Adipocyte", "experiment": "Inhibition of lipolysis in human adipocytes assessed as free glycerol level", "assay_type": "functional, cell-based", "outline": "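Lipolysis in human adipocytes; free glycerol release measured and used to calculate IC50.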"}, "[7]": {"experiment": "Cmax in rat at 1 mg/kg, iv and 2 mg/kg, po", "assay_type": "ADME, organism-based", "conditions": "in vivo", "outline": "as §1"}, "[8]": {"experiment": "Volume of distribution at steady state in rat at 1 mg/kg, iv and 2 mg/kg, po", "assay_type": "ADME, organism-based", "conditions": "in vivo, read-out: Vdss", "outline": "as §1"}, "[9]": {"experiment": "Half life in rat at 1 mg/kg, iv and 2 mg/kg, po", "assay_type": "ADME, organism-based", "conditions": "in vivo", "outline": "as §1"}, "[10]": {"experiment": "Clearance in rat at 1 mg/kg, iv and 2 mg/kg, po", "assay_type": "ADME, organism-based", "conditions": "in vivo", "outline": "as §1"}, "[11]": {"experiment": "Bioavailability in rat at 1 mg/kg, iv and 2 mg/kg, po", "assay_type": "ADME, organism-based", "conditions": "in vivo", "outline": "as §1"}}}
{"smiles": "O=C(CCc1ccn(-c2ccccc2)n1)Nc1ccccc1C(=O)O", "values": [{"measurement": "IC50", "setting": "Cytochrome P450 2C8", "value": 2.7, "unit": "µM"}, {"measurement": "IC50", "setting": "Cytochrome P450 2C9", "value": 2.5, "unit": "µM"}]}
{"smiles": "Cc1c(CC(C)C(=O)NC2=C(C(=O)O)CCCC2)cnn1-c1ccc(O)cc1", "note": "(stereo unspecified)", "values": [{"measurement": "Cmax", "setting": "[1]", "value": 4780, "unit": "nM"}, {"measurement": "IC50", "setting": "Cytochrome P450 2C8", "value": "> 100", "unit": "µM"}, {"measurement": "IC50", "setting": "Cytochrome P450 2C9", "value": "> 100", "unit": "µM"}, {"measurement": "bioavailability", "setting": "[2]", "value": 52, "unit": "%"}, {"measurement": "Vd", "setting": "[3]", "value": 0.68, "unit": "L/kg"}, {"measurement": "serum shift", "setting": "[4]", "value": 50}, {"measurement": "half-life", "setting": "[5]", "value": 288, "unit": "min"}, {"measurement": "clearance", "setting": "[6]", "value": 3.5, "unit": "mL/min/kg"}, {"measurement": "IC50", "setting": "Adipocyte", "value": 70, "unit": "nM"}]}
{"smiles": "CC(Cc1ccn(-c2ccc(O)cn2)n1)C(=O)Nc1ccccc1C(=O)O", "note": "(stereo unspecified)", "values": [{"measurement": "serum shift", "setting": "[4]", "value": 200}]}
{"smiles": "O=C(CCc1ccn(-c2ccc(O)cn2)n1)Nc1ccccc1C(=O)O", "values": [{"measurement": "serum shift", "setting": "[4]", "value": 170}]}
{"smiles": "CCCC1CCC(C(=O)O)=C(NC(=O)C(C)Cc2ccn(-c3ccc(O)cn3)n2)C1", "note": "(stereo unspecified)", "values": [{"measurement": "serum shift", "setting": "[4]", "value": 110}]}
{"smiles": "CC(Cc1ccn(-c2ccc(O)cn2)n1)C(=O)NC1=C(C(=O)O)CCC(c2cc(F)c(F)c(F)c2)C1", "note": "(stereo unspecified)", "values": [{"measurement": "serum shift", "setting": "[4]", "value": 30}]}
{"smiles": "O=C(CCc1cnn(-c2ccc(O)cc2)c1)Nc1ccccc1C(=O)O", "values": [{"measurement": "Cmax", "setting": "[1]", "value": 480, "unit": "nM"}, {"measurement": "bioavailability", "setting": "[2]", "value": 21, "unit": "%"}, {"measurement": "Vd", "setting": "[3]", "value": 3.56, "unit": "L/kg"}, {"measurement": "serum shift", "setting": "[4]", "value": 70}, {"measurement": "half-life", "setting": "[5]", "value": 210, "unit": "min"}, {"measurement": "clearance", "setting": "[6]", "value": 17, "unit": "mL/min/kg"}]}
{"smiles": "CC(Cc1ccn(-c2ccc(O)cn2)n1)C(=O)NC1=C(C(=O)O)CCCC1", "note": "(stereo unspecified)", "values": [{"measurement": "serum shift", "setting": "[4]", "value": 900}]}
{"smiles": "O=C(CCc1ccn(-c2ccc(O)cn2)n1)NC1=C(C(=O)O)CCCC1", "values": [{"measurement": "serum shift", "setting": "[4]", "value": 1000}]}
{"smiles": "O=C(O)c1cccnc1", "note": "[NIACIN]", "values": [{"measurement": "IC50", "setting": "Adipocyte", "value": 80, "unit": "nM"}]}
{"smiles": "O=C(CCc1cnn(-c2ccc(O)cn2)c1)NC1=C(C(=O)O)CCCC1", "values": [{"measurement": "Cmax", "setting": "[1]", "value": 11500, "unit": "nM"}, {"measurement": "IC50", "setting": "Cytochrome P450 2C9", "value": "> 50", "unit": "µM"}, {"measurement": "bioavailability", "setting": "[2]", "value": 46, "unit": "%"}, {"measurement": "Vd", "setting": "[3]", "value": 0.4, "unit": "L/kg"}, {"measurement": "serum shift", "setting": "[4]", "value": 240}, {"measurement": "half-life", "setting": "[5]", "value": 198, "unit": "min"}, {"measurement": "clearance", "setting": "[6]", "value": 1.2, "unit": "mL/min/kg"}]}
{"smiles": "O=C(CCc1cnn(-c2ccccc2)c1)Nc1ccccc1C(=O)O", "values": [{"measurement": "IC50", "setting": "Cytochrome P450 2C9", "value": 15, "unit": "µM"}, {"measurement": "serum shift", "setting": "[4]", "value": 40}]}
{"smiles": "Cc1c(CC(C)C(=O)Nc2ccccc2C(=O)O)cnn1-c1ccc(O)cc1", "note": "(stereo unspecified)", "values": [{"measurement": "IC50", "setting": "Cytochrome P450 2C8", "value": 34, "unit": "µM"}, {"measurement": "IC50", "setting": "Cytochrome P450 2C9", "value": 22, "unit": "µM"}, {"measurement": "serum shift", "setting": "[4]", "value": 60}, {"measurement": "IC50", "setting": "Adipocyte", "value": 60, "unit": "nM"}]}
{"smiles": "CC(Cc1ccn(-c2ccc(O)cn2)n1)C(=O)NC1=C(C(=O)O)CC(c2cc(F)cc(F)c2)CC1", "note": "(stereo unspecified)", "values": [{"measurement": "Cmax", "setting": "[7]", "value": 1580, "unit": "nM"}, {"measurement": "IC50", "setting": "Cytochrome P450 2C8", "value": 7.7, "unit": "µM"}, {"measurement": "Vd", "setting": "[8]", "value": 0.53, "unit": "L/kg"}, {"measurement": "IC50", "setting": "Cytochrome P450 2C9", "value": 23, "unit": "µM"}, {"measurement": "half-life", "setting": "[9]", "value": 330, "unit": "min"}, {"measurement": "serum shift", "setting": "[4]", "value": 100}, {"measurement": "clearance", "setting": "[10]", "value": 8.6, "unit": "mL/min/kg"}, {"measurement": "bioavailability", "setting": "[11]", "value": 39, "unit": "%"}]}
{"smiles": "CC(Cc1ccn(-c2ccc(O)cn2)n1)C(=O)NC1=C(C(=O)O)CC[C@@H](C)C1", "note": "(stereo partly specified)", "values": [{"measurement": "serum shift", "setting": "[4]", "value": 290}]}
{"smiles": "O=C(CCc1ccc(-c2ccc(O)cc2Cl)cc1)Nc1ccccc1C(=O)O", "values": [{"measurement": "Cmax", "setting": "[1]", "value": 930, "unit": "nM"}, {"measurement": "bioavailability", "setting": "[2]", "value": 4.6, "unit": "%"}, {"measurement": "serum shift", "setting": "[4]", "value": "> 5000"}]}
{"smiles": "CC(Cc1ccn(-c2ccc(O)cn2)n1)C(=O)NC1=C(C(=O)O)CCC(c2cccc(F)c2)C1", "note": "(stereo unspecified)", "values": [{"measurement": "serum shift", "setting": "[4]", "value": 40}]}
{"smiles": "CC(Cc1ccn(-c2ccc(O)cn2)n1)C(=O)NC1=C(C(=O)O)CCC(c2cccc(F)c2F)C1", "note": "(stereo unspecified)", "values": [{"measurement": "Cmax", "setting": "[7]", "value": 30, "unit": "nM"}, {"measurement": "Vd", "setting": "[8]", "value": 0.36, "unit": "L/kg"}, {"measurement": "half-life", "setting": "[9]", "value": 44.4, "unit": "min"}, {"measurement": "serum shift", "setting": "[4]", "value": 30}, {"measurement": "clearance", "setting": "[10]", "value": 28, "unit": "mL/min/kg"}, {"measurement": "bioavailability", "setting": "[11]", "value": 4.5, "unit": "%"}]}
